Results: ChEMBL document CHEMBL4834412, “2,4,5-Trisubstituted Pyrimidines as Potent HIV-1 NNRTIs: Rational Design, Synthesis, Activity Evaluation, and Crystallographic Studies” (J Med Chem, 2021)
pEC50: −log10 of the molar value.

Legend:
[1] = tested on: Human immunodeficiency virus 1; assay: Antiviral activity against HIV-1 harboring RT Y181C mutant infected in human MT4 cells assessed as protection against virus-induced cytopathogenicity after 5 days by MTT assay; type: functional, organism-based; conditions: Human immunodeficiency virus 1, MT4, 120 h
[2] = tested on: Human immunodeficiency virus 1; assay: Antiviral activity against HIV-1 harboring RT K103N mutant infected in human MT4 cells assessed as protection against virus-induced cytopathogenicity after 5 days by MTT assay; type: functional, organism-based; conditions: Human immunodeficiency virus 1, MT4, 120 h
[3] = tested on: Human immunodeficiency virus 1; assay: Antiviral activity against HIV-1 harboring RT F227L/V106A mutant infected in human MT4 cells assessed as protection against virus-induced cytopathogenicity after 5 days by MTT assay; type: functional, organism-based; conditions: Human immunodeficiency virus 1, MT4, 120 h
[4] = tested on: Human immunodeficiency virus 1; assay: Antiviral activity against HIV-1 harboring RT L100I mutant infected in human MT4 cells assessed as protection against virus-induced cytopathogenicity after 5 days by MTT assay; type: functional, organism-based; conditions: Human immunodeficiency virus 1, MT4, 120 h
[5] = tested on: Human immunodeficiency virus 1; assay: Antiviral activity against HIV-1 harboring RT E138K mutant infected in human MT4 cells assessed as protection against virus-induced cytopathogenicity after 5 days by MTT assay; type: functional, organism-based; conditions: Human immunodeficiency virus 1, MT4, 120 h
[6] = tested on: Human immunodeficiency virus 2; assay: Antiviral activity against HIV-2 ROD infected in human MT4 cells assessed as protection against virus-induced cytopathogenicity after 5 days by MTT assay; conditions: Human immunodeficiency virus 2, ROD, MT4, 120 h
[7] = tested on: Human immunodeficiency virus 1; assay: Antiviral activity against NNRTI-resistant HIV-1 RES056 harboring RT K103N/Y181C mutant infected in human MT4 cells assessed as protection against virus-induced cytopathogenicity after 5 days by MTT assay; type: functional, organism-based; conditions: Human immunodeficiency virus 1, RES056, MT4, 120 h
[8] = tested on: Human immunodeficiency virus 1; assay: Antiviral activity against HIV-1 harboring RT Y188L mutant infected in human MT4 cells assessed as protection against virus-induced cytopathogenicity after 5 days by MTT assay; type: functional, organism-based; conditions: Human immunodeficiency virus 1, MT4, 120 h
[9] = tested on: Human immunodeficiency virus 1; assay: Antiviral activity against HIV-1 strain IIIB infected in human MT4 cells assessed as protection against virus-induced cytopathicity after 5 days by MTT assay; type: functional, organism-based; conditions: Human immunodeficiency virus 1, IIIB, MT4, 120 h
[10] = Acute toxicity in Kunming mouse assessed as body weight change at 2000 mg/kg, po single dose measured up to 2 weeks; type: organism-based; conditions: in vivo, 336 h
Method in brief: (§1)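 Kunming mice, 20 total, randomly split into two groups: vehicle control (0 mg/kg) or single oral 2000 mg/kg dose on day 1. Animals observed for toxic symptoms and mortality over the following two weeks; body weight tracked and expressed as relative change.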

[11] = Tmax in Sprague-Dawley rat at 20 mg/kg, po; type: ADME, organism-based; conditions: in vivo
Method in brief: (§2)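 Sprague Dawley rats given a single 2 mg/kg intravenous or 20 mg/kg oral dose. Plasma concentration–time profiles followed. PK parameters reported as mean ± SD, n = 3.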

[12] = Acute toxicity in Kunming mouse assessed as toxic symptoms at 2000 mg/kg, po single dose measured up to 2 weeks; type: organism-based; conditions: in vivo, 336 h; method in brief: as §1
[13] = Acute toxicity in Kunming mouse assessed as mortality at 2000 mg/kg, po single dose measured up to 2 weeks; type: organism-based; conditions: in vivo, 336 h; method in brief: as §1
[14] = Tmax in Sprague-Dawley rat at 2 mg/kg, iv; type: ADME, organism-based; conditions: in vivo; method in brief: as §2

SMILES	pEC50 [1]	pEC50 [2]	pEC50 [3]	pEC50 [4]	pEC50 [5]	pEC50 [6]	pEC50 [7]	pEC50 [8]	pEC50 [9]	Activity [10]	Tmax [11]	Activity [12]	Activity [13]	Tmax [14]
Cc1cc(C#N)cc(C)c1Oc1nc(NC2CCN(Cc3ccc(S(N)(=O)=O)cc3)CC2)ncc1-c1ccsc1	7.91	8.33	7.07	7.81	7.71	< 5.21	6.68	7.52	8.29					
Cc1cc(C#N)cc(C)c1Oc1nc(NC2CCN(Cc3ccc(C(N)=O)cc3)CC2)ncc1-c1ccoc1	8.01	8.46	6.51	8.00	7.95	< 3.74	6.97	7.68	8.47					
Cc1cc(C#N)cc(C)c1Oc1nc(NC2CCN(Cc3ccc(C(N)=O)cc3)CC2)ncc1-c1ccncc1	8.17	8.42	7.98	8.37	7.96	< 4.44	7.61	8.17	8.43	Non-Toxic	60 min	Non-Toxic	Non-Toxic	19.8 min
Cc1cc(C#N)cc(C)c1Oc1nc(NC2CCN(Cc3ccc(S(N)(=O)=O)cc3)CC2)ncc1-c1cccs1	7.97	8.27	7.52	8.23	8.11	≤ 4.48	6.99	8.03	8.34					
Cc1cc(/C=C/C#N)cc(C)c1Oc1nc(NC2CCN(Cc3ccc(S(N)(=O)=O)cc3)CC2)ncc1-c1ccc(F)nc1	7.81	8.12	7.64	7.94	7.31		7.55	7.44	8.24					
Cc1cc(C#N)cc(C)c1Oc1nc(NC2CCN(Cc3ccc(S(C)(=O)=O)cc3)CC2)ncc1-c1ccco1	7.58	8.23	6.96	7.69	7.56	< 5.13	6.63	7.54	8.34					
